Tested on: HEK-293T
Assay: Multiplex assay against HEK293T
Type: toxicity, cell-based
Details: human
How it was run: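 Cells stained live at seeding with Hoechst33342, BioTracker Green Microtubule Cytoskeleton Dye, MitoTracker Red and Annexin V Alexa Fluor 680 were imaged on a CQ1 microscope at 37°C and 5% CO2 after compound addition. Their classification by CellPathfinder machine-learning gating ran from Hoechst high-intensity objects versus normal cells, to healthy, pyknosed or fragmented nuclei among normal cells, to mitotic or apoptotic among pyknosed cells. Tubulin, mitochondrial-mass and membrane-permeability phenotypes are per cents of healthy-nucleus cells.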

[1] = 12 h, 1 µM, compound concentration 1 uM, replicate 1
[2] = 12 h, 1 µM, compound concentration 1 uM, replicate 2
[3] = 12 h, 10 µM, compound concentration 10 uM, replicate 1
[4] = 12 h, 10 µM, compound concentration 10 uM, replicate 2
[5] = 24 h, 1 µM, compound concentration 1 uM, replicate 1
[6] = 24 h, 1 µM, compound concentration 1 uM, replicate 2
[7] = 24 h, 10 µM, compound concentration 10 uM, replicate 1
[8] = 24 h, 10 µM, compound concentration 10 uM, replicate 2
[9] = 48 h, 1 µM, compound concentration 1 uM, replicate 1
[10] = 48 h, 1 µM, compound concentration 1 uM, replicate 2
[11] = 48 h, 10 µM, compound concentration 10 uM, replicate 1
[12] = 48 h, 10 µM, compound concentration 10 uM, replicate 2

Cc1cnc(-c2cc(N3CCN(C(=O)CCS(C)(=O)=O)CC3)ncc2Cl)c(C)c1
Population Apoptotic (%) [1]: 29% | Population Fragmented Nuclei (%) [1]: 6% | Population Healthy Nuclei (%) [1]: 76% | Population Hoechst High Intensity Objects (%) [1]: 4% | Population Membrane Permeable-Phenotype (%) [1]: 0% | Population Mitochondria Different-Phenotype (%) [1]: 50% | Population Mitotic Cells (%) [1]: 70% | Population Normal (%) [1]: 95% | Population Pyknosed Nuclei (%) [1]: 16% | Population Tubulin-Different-Phenotype (%) [1]: 33% | Total Cell Count [1]: 276 | Population Apoptotic (%) [2]: 42% | Population Healthy Nuclei (%) [2]: 75% | Population Hoechst High Intensity Objects (%) [2]: 9% | Population Mitochondria Different-Phenotype (%) [2]: 69% | Population Mitotic Cells (%) [2]: 57% | Population Normal (%) [2]: 90% | Population Pyknosed Nuclei (%) [2]: 17% | Population Tubulin-Different-Phenotype (%) [2]: 24% | Total Cell Count [2]: 294 | Population Apoptotic (%) [3]: 42% | Population Fragmented Nuclei (%) [3]: 7% | Population Healthy Nuclei (%) [3]: 82% | Population Hoechst High Intensity Objects (%) [3]: 10% | Population Membrane Permeable-Phenotype (%) [3]: 0% | Population Mitochondria Different-Phenotype (%) [3]: 47% | Population Mitotic Cells (%) [3]: 57% | Population Normal (%) [3]: 89% | Population Pyknosed Nuclei (%) [3]: 10% | Population Tubulin-Different-Phenotype (%) [3]: 40% | Total Cell Count [3]: 409 | Population Apoptotic (%) [4]: 45% | Population Healthy Nuclei (%) [4]: 75% | Population Hoechst High Intensity Objects (%) [4]: 7% | Population Mitochondria Different-Phenotype (%) [4]: 70% | Population Mitotic Cells (%) [4]: 54% | Population Normal (%) [4]: 92% | Population Pyknosed Nuclei (%) [4]: 17% | Population Tubulin-Different-Phenotype (%) [4]: 39% | Total Cell Count [4]: 288 | Population Apoptotic (%) [5]: 36% | Population Fragmented Nuclei (%) [5]: 8% | Population Healthy Nuclei (%) [5]: 78% | Population Hoechst High Intensity Objects (%) [5]: 2% | Population Membrane Permeable-Phenotype (%) [5]: 1% | Population Mitochondria Different-Phenotype (%) [5]: 30% | Population Mitotic Cells (%) [5]: 63% | Population Normal (%) [5]: 97% | Population Pyknosed Nuclei (%) [5]: 12% | Population Tubulin-Different-Phenotype (%) [5]: 21% | Total Cell Count [5]: 368 | Population Apoptotic (%) [6]: 40% | Population Fragmented Nuclei (%) [6]: 7% | Population Healthy Nuclei (%) [6]: 83% | Population Hoechst High Intensity Objects (%) [6]: 6% | Population Membrane Permeable-Phenotype (%) [6]: 0% | Population Mitochondria Different-Phenotype (%) [6]: 36% | Population Mitotic Cells (%) [6]: 60% | Population Normal (%) [6]: 93% | Population Pyknosed Nuclei (%) [6]: 9% | Population Tubulin-Different-Phenotype (%) [6]: 13% | Total Cell Count [6]: 413 | Population Apoptotic (%) [7]: 33% | Population Fragmented Nuclei (%) [7]: 15% | Population Healthy Nuclei (%) [7]: 76% | Population Hoechst High Intensity Objects (%) [7]: 5% | Population Membrane Permeable-Phenotype (%) [7]: 0% | Population Mitochondria Different-Phenotype (%) [7]: 29% | Population Mitotic Cells (%) [7]: 66% | Population Normal (%) [7]: 94% | Population Pyknosed Nuclei (%) [7]: 8% | Population Tubulin-Different-Phenotype (%) [7]: 31% | Total Cell Count [7]: 550 | Population Apoptotic (%) [8]: 51% | Population Fragmented Nuclei (%) [8]: 7% | Population Healthy Nuclei (%) [8]: 80% | Population Mitochondria Different-Phenotype (%) [8]: 47% | Population Mitotic Cells (%) [8]: 48% | Population Pyknosed Nuclei (%) [8]: 12% | Population Tubulin-Different-Phenotype (%) [8]: 22% | Total Cell Count [8]: 392 | Population Apoptotic (%) [9]: 27% | Population Fragmented Nuclei (%) [9]: 17% | Population Healthy Nuclei (%) [9]: 76% | Population Hoechst High Intensity Objects (%) [9]: 1% | Population Membrane Permeable-Phenotype (%) [9]: 1% | Population Mitochondria Different-Phenotype (%) [9]: 17% | Population Mitotic Cells (%) [9]: 72% | Population Normal (%) [9]: 98% | Population Pyknosed Nuclei (%) [9]: 6% | Population Tubulin-Different-Phenotype (%) [9]: 10% | Total Cell Count [9]: 718 | Population Apoptotic (%) [10]: 34% | Population Fragmented Nuclei (%) [10]: 14% | Population Healthy Nuclei (%) [10]: 78% | Population Hoechst High Intensity Objects (%) [10]: 2% | Population Membrane Permeable-Phenotype (%) [10]: 0% | Population Mitochondria Different-Phenotype (%) [10]: 22% | Population Mitotic Cells (%) [10]: 65% | Population Normal (%) [10]: 97% | Population Tubulin-Different-Phenotype (%) [10]: 6% | Total Cell Count [10]: 595 | Population Apoptotic (%) [11]: 25% | Population Fragmented Nuclei (%) [11]: 14% | Population Healthy Nuclei (%) [11]: 78% | Population Hoechst High Intensity Objects (%) [11]: 4% | Population Membrane Permeable-Phenotype (%) [11]: 0% | Population Mitochondria Different-Phenotype (%) [11]: 23% | Population Mitotic Cells (%) [11]: 74% | Population Normal (%) [11]: 95% | Population Pyknosed Nuclei (%) [11]: 7% | Population Tubulin-Different-Phenotype (%) [11]: 17% | Total Cell Count [11]: 753 | Population Apoptotic (%) [12]: 36% | Population Healthy Nuclei (%) [12]: 77% | Population Hoechst High Intensity Objects (%) [12]: 3% | Population Mitochondria Different-Phenotype (%) [12]: 32% | Population Mitotic Cells (%) [12]: 63% | Population Normal (%) [12]: 96% | Population Pyknosed Nuclei (%) [12]: 8% | Population Tubulin-Different-Phenotype (%) [12]: 15% | Total Cell Count [12]: 576

Source: ChEMBL document CHEMBL5058577, “EUbOPEN Chemogenomics Library 2 (Multiplex)” (2022)
